The source of these data is ChEMBL document CHEMBL3621122, “Synthesis of new indole-based bisphosphonates and evaluation of their chelating ability in PE/CA-PJ15 cells” (Eur J Med Chem, 2015).

The species entered for data set [1] is Homo sapiens. Put plainly: Metal chelating activity in human PE/CA-PJ15 cells assessed as change in cytosolic Ca2+ concentration at 10 to 30 uM after 50 secs using Ca2+ free medium by FURA-2 AM probe-based spectrophotofluorometric analysis. The data set is classed as functional, cell-based. In short, it runs like this: (§1)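 Cultured PE/CA-PJ15 cells loaded with FURA-2 AM for 60 min at 37 °C in the dark. Cells resuspended in HBSS pH 7.4, either Ca2+-free (0.1 mM EGTA) or with 1 mM Ca2+. Bisphosphonate added to 10 µM, then a second addition 150 s later to 30 µM. Ratio fluorescence read at ex 340/380 nm, em 510 nm, converted to [Ca2+]c. Δ[Ca2+]c (nM) taken 50 s after addition; mean of 10 experiments ± SEM.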

The species entered for data set [2] is Homo sapiens. Put plainly: Increase in cytosolic Ca2+ concentration in human PE/CA-PJ15 cells after 50 secs using Ca2+ containing medium by FURA-2 AM probe-based spectrophotofluorometric analysis. The data set is classed as functional, cell-based. A digest of the protocol: as §1
The species named for data set [3] is Homo sapiens. The data set is described as follows: Metal chelating activity in human PE/CA-PJ15 cells assessed as change in cytosolic Ca2+ concentration at 60 uM after 50 secs using Ca2+ free medium by FURA-2 AM probe-based spectrophotofluorometric analysis. The data set is classed as functional, cell-based.
Data set [4] is filed under the species Homo sapiens. The data set is described as follows: Metal chelating activity in human PE/CA-PJ15 cells assessed as decrease in extracellular Ca2+ concentration at 30 uM by FURA-2 AM probe-based spectrophotofluorometric analysis. The class given is functional, cell-based. Details: scale not given: the % may be the effect or the level left. In short, it runs like this:
(§2)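 Cell suspension was diluted into HBSS with 1 mM CaCl2 and lysed with 1% Triton X-100. Ca2+/Fura-2 fluorescence after lysis was set as 100%, and bisphosphonate (10–30 µM) was then added. The fluorescence drop was followed over time and read at 30 µM. Mean of 10 experiments ± SEM.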

The species named for data set [5] is Homo sapiens. The data set is described as follows: Metal chelating activity in human PE/CA-PJ15 cells assessed as decrease in cytosolic Ca2+ concentration at 10 to 30 uM after 50 secs using Ca2+ free medium by FURA-2 AM probe-based spectrophotofluorometric analysis.
For data set [6], the species on record is Homo sapiens. The data set is described as follows: Metal chelating activity in human PE/CA-PJ15 cells assessed as change in cytosolic Ca2+ concentration at 60 uM after 50 secs using Ca2+ containing medium by FURA-2 AM probe-based spectrophotofluorometric analysis. The data set is classed as functional, cell-based.
The species named for data set [7] is Homo sapiens. The data set is described as follows: Metal chelating activity in human PE/CA-PJ15 cells assessed as change in cytosolic Ca2+ concentration at 10 to 30 uM after 50 secs using Ca2+ containing medium by FURA-2 AM probe-based spectrophotofluorometric analysis. The class given is functional, cell-based. In short, it runs like this: as §1
Data set [8] can be described thus: Drug level in presence of tetraethyl (3-(indol-3-yl)propane-1,1-diyl)bis(phosphonate). The data set is classed as physicochemical. A digest of the protocol:
(§3)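 Substrate at 5 µM final with human liver microsomes (0.5 mg protein/ml) in 100 mM potassium phosphate pH 7.4, preincubated 5 min at 37 °C with shaking; started with 1 mM NADPH. Stopped at 0 and 30 min with cold acetonitrile containing labetalol internal standard. Protein spun down; supernatant analysed by HPLC-MS/MS for parent remaining.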

Data set [9] concerns Liver microsome. Put plainly: Drug level in human liver microsomes treated with tetraethyl (3-(5-fluoroindol-3-yl)propane-1,1-diyl)bis(phosphonate) at 5 uM preincubated for 5 mins followed by NADPH addition measured after 30 mins by LC/MS analysis. The data set is classed as ADME. The note with it: 0.5 h. A digest of the protocol:
(§4)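 Human liver microsomes (0.5 mg protein/ml) with substrate at 5 µM final in 100 mM potassium phosphate pH 7.4. Preincubated 5 min at 37 °C with shaking, then started with 1 mM NADPH. Stopped at 0 and 30 min with cold acetonitrile containing labetalol internal standard. Spun 12,000 g, 5 min, 4 °C; supernatant analysed by HPLC-MS/MS.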

The test system of data set [10] is Liver microsome. Put plainly: Retention time of the compound in human liver microsomes at 5 uM preincubated for 5 mins followed by NADPH addition measured after 30 mins by LC/MS analysis. The data set is classed as ADME. The note with it: 0.5 h. A digest of the protocol: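 Microsomal incubation: 0.5 mg protein/ml, 5 µM substrate final, pH 7.4 phosphate, 5 min preincubation at 37 °C, 1 mM NADPH, quenched at 0 and 30 min with cold acetonitrile. Supernatant run by HPLC-MS/MS on a C18 column (100 × 2.1 mm, 40 °C). Mobile phases were water/0.1% formic acid and acetonitrile/0.1% formic acid at 0.3 mL/min, gradient from 0% B.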
A general note: Liver microsomes are a subcellular fraction often used to study metabolism.

In data set [11] the test system is Liver microsome. Put plainly: Drug metabolism in human liver microsomes assessed as radical of 3-allyl-5-fluoro-1H-indole formation by measuring remaining compound level at 5 uM preincubated for 5 mins followed by NADPH addition measured after 30 mins by LC/MS analysis. The data set is classed as ADME. The note with it: 0.5 h. In short, it runs like this: as §3

Data set [12] is described as follows: Lipophilicity, log P of the compound. The class given is physicochemical. The conditions noted are these: octanol/water.
In data set [13] the test system is Liver microsome. The data set is described as follows: Drug level in human liver microsomes treated with tetraethyl (3-(indol-3-yl)propane-1,1-diyl)bis(phosphonate) at 5 uM preincubated for 5 mins followed by NADPH addition measured after 30 mins by LC/MS analysis. The class given is ADME. The note with it: 0.5 h. In short, it runs like this:
as §4

The test system of data set [14] is Liver microsome. The data set is described as follows: Drug metabolism in human liver microsomes assessed as radical of 3-allyl-1H-indole/3-methyl-1H-indole formation by measuring remaining compound level at 5 uM preincubated for 5 mins followed by NADPH addition measured after 30 mins by LC/MS analysis. The class given is ADME. The conditions noted are these: 0.5 h. A digest of the protocol:
as §3

The species named for data set [15] is Homo sapiens. The data set is described as follows: Metal chelating activity in human PE/CA-PJ15 cells assessed as decrease in extracellular Ca2+ concentration by FURA-2 AM probe-based spectrophotofluorometric analysis. The class given is functional, cell-based. A digest of the protocol: as §2

By logP is commonly meant the decadic logarithm of the partition coefficient of the neutral form, usually between octanol and water.

Calls of active or inactive are those of the source. The calls are words filed in the database; no cut-off is given here.

As to `CCOP(=O)(OCC)C(CCc1c[nH]c2ccncc12)P(=O)(OCC)OCC`, the outcome in the data set filed under Homo sapiens [1] and in the data set listed under Homo sapiens [5] was inactive. The Activity entry in the data set listed under Homo sapiens [2] is “Dose-dependent effect”; in the data set filed under Homo sapiens [3] it was 36 nM; in the data set listed under Homo sapiens [4], -6%; in the data set filed under Homo sapiens [6], 67 nM.
As for `CCOP(=O)(OCC)C(CCc1c[nH]c2ccc(C(F)(F)F)cc12)P(=O)(OCC)OCC`, the result in the data set listed under Homo sapiens [1] and in the data set listed under Homo sapiens [7] was Active. The Activity in the data set filed under Homo sapiens [4] was -16.5%.
In the case of `CCOP(=O)(OCC)C(CCc1c[nH]c2cc(F)ccc12)P(=O)(OCC)OCC`, the outcome in the data set listed under Homo sapiens [1] and in the data set filed under Homo sapiens [7] was Active. In addition, the Activity in the data set listed under Homo sapiens [4] was -18%.
Regarding `O=P(O)(O)C(CCc1c[nH]c2ccccc12)P(=O)(O)O`, the Drug metabolism entry in data set [8] is given as “metabolite_detected”.
With `O=P(O)(O)C(CCc1c(C2Nc3ccccc3C2CCC(P(=O)(O)O)P(=O)(O)O)[nH]c2ccccc12)P(=O)(O)O` (stereo unspecified), the Drug metabolism entry in [8] was “metabolite_detected”.
On to `NCCCC(O)(P(=O)(O)O)P(=O)(O)O`, for which the outcome in the data set filed under Homo sapiens [1] and in the data set listed under Homo sapiens [7] was Active. Besides, the Activity in the data set listed under Homo sapiens [4] is -7%.
In the case of `[CH]=CCc1c[nH]c2ccc(F)cc12`, the Drug metabolism result in the data set on Liver microsome [9] was “metabolite_detected”. This compound gave a Retention_time in the data set on Liver microsome [10] of 5.628 min.
For `CCOP(=O)(OCC)C(CCc1c[nH]c2ccc(F)cc12)P(=O)(OCC)OCC`, the outcome in the data set listed under Homo sapiens [1], in the data set listed under Homo sapiens [5] and in the data set filed under Homo sapiens [7] was Active. Further, in the data set with Liver microsome [11], the Stability is 20%. The Activity in the data set filed under Homo sapiens [4] was -34%. The compound also had a Retention_time in the data set with Liver microsome [10] of 8.365 min.
As for `CC(O)(P(=O)(O)O)P(=O)(O)O` [ETIDRONATE DISODIUM], in [12] (read-out: logP), the logP was -3.8.
With `O=P(O)(O)C(Cl)(Cl)P(=O)(O)O` [CLODRONATE DISODIUM], the outcome in the data set filed under Homo sapiens [1] and in the data set filed under Homo sapiens [7] was Active. Moreover, the logP in data set [12] (read-out: logP) is -2.4. In addition, the Activity in the data set listed under Homo sapiens [4] was -12%.
`O=P([O-])(O)C(O)(Cc1cccnc1)P(=O)(O)O.[Na+]` [RISEDRONATE SODIUM] showed a logP in data set [12] of -3.6.
Regarding `CCOP(=O)(OCC)C(CCc1c[nH]c2cc(C(F)(F)F)ccc12)P(=O)(OCC)OCC`, the result in the data set filed under Homo sapiens [1] and in the data set filed under Homo sapiens [7] was Active. Also, the Activity in the data set listed under Homo sapiens [4] is -5%.
Turning to `NCCC(O)(P(=O)([O-])O)P(=O)([O-])O.[Na+].[Na+]`, the logP in data set [12] is given as -4.7.
In the data set with Liver microsome [10], `[CH2]c1c[nH]c2ccccc12` registered a Retention_time of 5.183 min. Further, in the data set on Liver microsome [13], the Drug metabolism result was “metabolite_detected”.
For `CCOP(=O)(OCC)C(CCc1c[nH]c2ccccc12)P(=O)(OCC)OCC`, the outcome in the data set filed under Homo sapiens [1], in the data set listed under Homo sapiens [5] and in the data set filed under Homo sapiens [7] was Active. The Stability in the data set on Liver microsome [14] is given as 20%. Moreover, the figures for the Activity result in the data set filed under Homo sapiens [15] and in the data set filed under Homo sapiens [4] were “Dose-dependent effect” and -73%, respectively. For the same compound, the Retention_time in the data set on Liver microsome [10] is given as 8.142 min.
In the data set with Liver microsome [10], `[CH]=CCc1c[nH]c2ccccc12` showed a Retention_time of 6.829 min. The Drug metabolism entry in the data set on Liver microsome [13] is “metabolite_detected”.
